Results: ChEMBL document CHEMBL3745714, “Fragment-based drug discovery of potent and selective MKK3/6 inhibitors” (Bioorg Med Chem Lett, 2016)

Experiments:
[1] = target: T1, Dual specificity mitogen-activated protein kinase kinase 3 (Homo sapiens, UniProt P46734); experiment: Inhibition of MKK3 (unknown origin) using [gamma-33P]-ATP after 20 mins by radiometric assay
T1 sequence (P46734 whole entry): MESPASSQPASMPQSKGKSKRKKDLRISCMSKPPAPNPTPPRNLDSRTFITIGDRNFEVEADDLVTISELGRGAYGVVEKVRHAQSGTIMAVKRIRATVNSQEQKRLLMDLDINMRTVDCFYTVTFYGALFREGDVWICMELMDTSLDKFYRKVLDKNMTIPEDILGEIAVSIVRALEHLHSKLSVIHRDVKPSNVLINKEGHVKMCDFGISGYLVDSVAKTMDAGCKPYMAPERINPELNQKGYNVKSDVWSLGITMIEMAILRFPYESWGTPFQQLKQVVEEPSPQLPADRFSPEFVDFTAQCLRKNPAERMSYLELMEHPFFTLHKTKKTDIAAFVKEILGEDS

Homo sapiens [2] = organism: Homo sapiens; experiment: Selectivity ratio of IC50 for MKK3 (unknown origin) to IC50 for MEK2 (unknown origin)
Homo sapiens [3] = organism: Homo sapiens; experiment: Selectivity ratio of IC50 for MKK3 (unknown origin) to IC50 for MEK1 (unknown origin)
Homo sapiens [4] = organism: Homo sapiens; experiment: Selectivity ratio of IC50 for MKK3 (unknown origin) to IC50 for MLK3 (unknown origin)
Homo sapiens [5] = organism: Homo sapiens; experiment: Selectivity ratio of IC50 for MKK3 (unknown origin) to IC50 for JNK1 (unknown origin)
Homo sapiens [6] = organism: Homo sapiens; experiment: Selectivity ratio of IC50 for MKK3 (unknown origin) to IC50 for ERK2 (unknown origin)
Homo sapiens [7] = organism: Homo sapiens; experiment: Selectivity ratio of IC50 for MKK3 (unknown origin) to IC50 for p38alpha (unknown origin)
[8] = target: Mitogen-activated protein kinase 14 (Homo sapiens, UniProt Q16539); experiment: Inhibition of p38alpha phosphorylation in human TNFalpha-stimulated U937 cells treated 1 hr before by ELISA; format: cell-based, U-937
Procedure, shortened: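 U937 human leukemic monocytes were pre-treated with compound across a dose range for one hour, then stimulated with TNFα. Phospho-p38α was quantified by ELISA, and IC50 was taken from the dose-response.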

Homo sapiens [9] = organism: Homo sapiens; experiment: Selectivity ratio of IC50 for MKK3 (unknown origin) to IC50 for JNK2 (unknown origin)
Homo sapiens [10] = organism: Homo sapiens; experiment: Selectivity ratio of IC50 for MKK3 (unknown origin) to IC50 for p38gamma (unknown origin)
Homo sapiens [11] = organism: Homo sapiens; experiment: Selectivity ratio of IC50 for MKK3 (unknown origin) to IC50 for ERK1 (unknown origin)
Homo sapiens [12] = organism: Homo sapiens; experiment: Selectivity ratio of IC50 for MKK3 (unknown origin) to IC50 for TAK1 (unknown origin)
Homo sapiens [13] = organism: Homo sapiens; experiment: Selectivity ratio of IC50 for MKK3 (unknown origin) to IC50 for MKK6 (unknown origin)
Homo sapiens [14] = organism: Homo sapiens; experiment: Selectivity ratio of IC50 for MKK3 (unknown origin) to IC50 for ASK1 (unknown origin)
[15] = target: T2, Dual specificity mitogen-activated protein kinase kinase 6 (Homo sapiens, UniProt P52564); experiment: Inhibition of MKK6 (unknown origin) using [gamma-33P]-ATP after 20 mins by radiometric assay
T2 sequence (P52564 whole entry): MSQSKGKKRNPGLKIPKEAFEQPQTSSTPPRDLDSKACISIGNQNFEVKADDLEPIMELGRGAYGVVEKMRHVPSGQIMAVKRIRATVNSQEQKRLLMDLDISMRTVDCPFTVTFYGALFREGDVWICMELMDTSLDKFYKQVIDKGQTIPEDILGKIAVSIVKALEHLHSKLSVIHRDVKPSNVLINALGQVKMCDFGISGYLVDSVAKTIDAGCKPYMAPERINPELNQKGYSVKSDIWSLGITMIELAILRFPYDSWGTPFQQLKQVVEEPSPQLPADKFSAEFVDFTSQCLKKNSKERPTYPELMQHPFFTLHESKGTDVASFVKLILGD

[16] = target: T1, Dual specificity mitogen-activated protein kinase kinase 3; experiment: Binding affinity to MKK3 (unknown origin) by surface plasmon resonance assay

Sequence of Mitogen-activated protein kinase 14 (Q16539 whole entry): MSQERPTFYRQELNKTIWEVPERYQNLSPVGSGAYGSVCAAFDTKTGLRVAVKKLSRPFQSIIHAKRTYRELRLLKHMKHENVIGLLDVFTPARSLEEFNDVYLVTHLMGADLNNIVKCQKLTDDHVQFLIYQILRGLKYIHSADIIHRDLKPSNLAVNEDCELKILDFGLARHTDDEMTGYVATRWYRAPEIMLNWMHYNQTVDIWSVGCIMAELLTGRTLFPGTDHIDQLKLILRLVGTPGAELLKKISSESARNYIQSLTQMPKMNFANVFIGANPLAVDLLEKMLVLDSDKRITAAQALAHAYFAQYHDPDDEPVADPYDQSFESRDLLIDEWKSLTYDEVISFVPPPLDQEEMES

SMILES	IC50 [1] [µM]	Ratio IC50 (Homo sapiens [2])	Ratio IC50 (Homo sapiens [3])	Ratio IC50 (Homo sapiens [4])	Ratio IC50 (Homo sapiens [5])	Ratio IC50 (Homo sapiens [6])	Ratio IC50 (Homo sapiens [7])	IC50 [8] [µM]	Ratio IC50 (Homo sapiens [9])	Ratio IC50 (Homo sapiens [10])	Ratio IC50 (Homo sapiens [11])	Ratio IC50 (Homo sapiens [12])	Ratio IC50 (Homo sapiens [13])	Ratio IC50 (Homo sapiens [14])	IC50 [15] [µM]	Kd [16] [µM]
NC(=O)c1nc(-c2ccncc2)ccc1N	0.03															
NC(=O)c1nc(-c2ccccc2)ccc1N	4.2															
CNc1ccc(-c2ccncc2)nc1C(N)=O	0.004	> 100	> 100	> 100	> 100	> 100	> 100	2.7	> 100	> 100	> 100	> 100	< 9	> 100		
NC(=O)c1nnc2ccccc2c1N	37														16	2
NC(=O)c1nc(-c2ccns2)c2ccccn12	0.004	> 100	86	> 100	> 100	> 100	> 100	0.73	> 100	> 100	> 100	23	12	> 100		
NC(=O)c1nc(-c2ccncc2)c2ccccn12	0.15															
